Measurements taken from publication PMC9359405 (International Journal of Nanomedicine, 2022).

What was measured:
Type in all cases: in vivo, Wistar rats
[1] = system: BCRP; assay: Immunohistochemistry of efflux proteins in brain tissue; settings: intranasal 1.25 mg/kg, 14 days, score 0-12
[2] = system: P-gp; assay: as above; settings: intranasal 1.25 mg/kg, 14 days, score 0-12
[3] = system: MRP1; assay: as above; settings: intranasal 1.25 mg/kg, 14 days, score 0-12
[4] = Pharmacokinetics in blood and vital organs; settings: for CL/F: gavage; for AUC(0-t) / Cmax / MRT last / Tmax / half-life: male, Wistar, rat, po
Procedure, shortened: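 Male Wistar rats (200±20 g) received the test compound as an aqueous solution by gavage. Five rats were sampled at each of 11 times from 5 min to 24 h, and blood and organs were collected and weighed. Tissue homogenates (1% perchloric acid) and plasma (6% perchloric acid) were deproteinized, extracted into ethyl acetate at pH 11.8, and analysed by HPLC at 308 nm. Mean±SD, n=5.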

[5] = nasal NEs vs gavage HupA aqueous solution

CL/F ([4]; Brain): 42.63 ± 7.93 mL·h
CL/F ([4]; Heart): 7.26 ± 0.05 mL·h
CL/F ([4]; Kidney): 0.91 ± 0.02 mL·h
CL/F ([4]; Liver): 2.88 ± 0.15 mL·h
CL/F ([4]; Lung): 4.03 ± 0.09 mL·h
CL/F ([4]; Plasma): 9.88 ± 0.89 mL·h
CL/F ([4]; Spleen): 2.45 ± 0.03 mL·h
AUC(0-t) ([4]; brain): 28.6 ± 5.72 ng·h/mL
Cmax ([4]; brain): 15 ± 4.25 ng/mL
MRT last ([4]; brain): 1.49 ± 0.12 h
Tmax ([4]; brain): 0.5 h
half-life ([4]; brain): 1.27 ± 0.16 h
AUC(0-t) ([4]; heart): 163 ± 5.85 ng·h/mL
Cmax ([4]; heart): 163 ± 7.33 ng/mL
MRT last ([4]; heart): 1.6 ± 0.05 h
Tmax ([4]; heart): 0.5 h
half-life ([4]; heart): 2.21 ± 0.68 h
AUC(0-t) ([4]; kidney): 1350 ± 33.3 ng·h/mL
Cmax ([4]; kidney): 567 ± 40.6 ng/mL
MRT last ([4]; kidney): 2.78 ± 0.05 h
Tmax ([4]; kidney): 1 h
half-life ([4]; kidney): 2.1 ± 0.1 h
AUC(0-t) ([4]; liver): 424 ± 22.9 ng·h/mL
Cmax ([4]; liver): 256 ± 8.27 ng/mL
MRT last ([4]; liver): 1.95 ± 0.04 h
Tmax ([4]; liver): 0.5 h
AUC(0-t) ([4]; lung): 288 ± 13 ng·h/mL
Cmax ([4]; lung): 173 ± 14.1 ng/mL
MRT last ([4]; lung): 2.28 ± 0.06 h
Tmax ([4]; lung): 1 h
half-life ([4]; lung): 2.49 ± 0.13 h
AUC(0-t) ([4]; plasma): 119 ± 10.1 ng·h/mL
Cmax ([4]; plasma): 109 ± 8.99 ng/mL
MRT last ([4]; plasma): 1.31 ± 0.12 h
Tmax ([4]; plasma): 0.5 h
half-life ([4]; plasma): 1.77 ± 0.83 h
AUC(0-t) ([4]; spleen): 485 ± 5.11 ng·h/mL
Cmax ([4]; spleen): 195 ± 4.58 ng/mL
MRT last ([4]; spleen): 2.03 ± 0.06 h
Tmax ([4]; spleen): 1 h
Compound: C/C=C1\[C@H]2C=C(C)C[C@]1(N)c1ccc(=O)[nH]c1C2 [HupA Solution, huperzine A]
BCRP protein expression (immunoreactive score) [1]: higher in the HupA aqueous solution group than in the blank control group
P-gp protein expression (immunoreactive score) [2]: higher in the HupA aqueous solution group than in the blank control group
MRP1 protein expression (immunoreactive score) [3]: higher in the HupA aqueous solution group than in the blank control group
Concentration (C) of the drug in brain tissue at the same time point (order) [4, 5]: CLf-HupA-NE>CHupA-NE>CHupA aqueous solution
Duration of action in the brain (T) (order) [4, 5]: TLf-HupA-NE>THupA-NE>THupA aqueous solution
